According to ChEMBL document CHEMBL3352678, “Synthesis and acetylcholinesterase inhibitory activity of Mannich base derivatives flavokawain B” (Bioorg Med Chem Lett, 2014):

Legend:
[1] = compound: COc1cc(OC)c(C(=O)/C=C/c2ccccc2)c(O)c1CN1CCCCC1; assay: Inhibition of Sprague-Dawley rat brain AChE using acetylthiocholin iodide as substrate at 2.2 uM by Michaelis-Menten equation
Summary of the method: (§1)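 Kinetic analysis: Km and vmax were determined at several inhibitor concentrations. Ki for the free enzyme came from a linear replot of slope against inhibitor concentration. Ki′ for the enzyme–substrate complex came from a linear replot of intercept against inhibitor concentration.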

[2] = compound: COc1cc(OC)c(C(=O)/C=C/c2ccccc2)c(O)c1CN1CCCCC1; assay: Inhibition of Sprague-Dawley rat brain AChE using acetylthiocholin iodide as substrate at 4.4 uM by Michaelis-Menten equation; summary of the method: as §1

B1: Acetylcholinesterase (Rattus norvegicus), P37136 (protein)
chain: MRPPWYPLHTPSLASPLLFLLLSLLGGGARAEGREDPQLLVRVRGGQLRGIRLKAPGGPVSAFLGIPFAEPPVGSRRFMPPEPKRPWSGILDATTFQNVCYQYVDTLYPGFEGTEMWNPNRELSEDCLYLNVWTPYPRPTSPTPVLIWIYGGGFYSGASSLDVYDGRFLAQVEGTVLVSMNYRVGTFGFLALPGSREAPGNVGLLDQRLALQWVQENIAAFGGDPMSVTLFGESAGAASVGMHILSLPSRSLFHRAVLQSGTPNGPWATVSAGEARRRATLLARLVGCPPGGAGGNDTELISCLRTRPAQDLVDHEWHVLPQESIFRFSFVPVVDGDFLSDTPDALINTGDFQDLQVLVGVVKDEGSYFLVYGVPGFSKDNESLISRAQFLAGVRIGVPQASDLAAEAVVLHYTDWLHPEDPAHLRDAMSAVVGDHNVVCPVAQLAGRLAAQGARVYAYIFEHRASTLTWPLWMGVPHGYEIEFIFGLPLDPSLNYTVEERIFAQRLMQYWTNFARTGDPNDPRDSKSPRWPPYTTAAQQYVSLNLKPLEVRRGLRAQTCAFWNRFLPKLLSATDTLDEAERQWKAEFHRWSSYMVHWKNQFDHYSKQERCSDL
B1 gave a Km [1] of 4.18 mM, a Vmax [1] of 0.0288 deltaA/min and a Km [2] of 4.63 mM. For the same protein, the Vmax [2] was 0.0212 deltaA/min.
